The target in assay [1] is T1, PDZ2 (second PDZ domain, 1361-1456) from human PTP1E/PTPL1 (Homo sapiens, UniProt Q12923).
T1 sequence (Q12923 1361-1456): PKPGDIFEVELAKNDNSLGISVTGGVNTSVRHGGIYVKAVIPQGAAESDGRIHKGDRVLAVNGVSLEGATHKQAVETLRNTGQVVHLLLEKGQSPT
The experiment in a line: NMR titration binding affinity of peptide to PDZ2. The gist of the method:
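NMR titration of test peptide into PDZ2 expressed in E. coli BL21(DE3), 1 mM, in 150 mM NaCl, 50 mM sodium phosphate pH 6.8, 10% D2O, at 25 °C on 500/600 MHz spectrometers. Protein concentration by UV absorbance at 280 nm; Kd derived from titration.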

Assay [2] addresses T1, PDZ2 (second PDZ domain, 1361-1456) from human PTP1E/PTPL1. The experiment in a line: Fluorescence binding affinity of peptide to PDZ2.
For assay [3], the target named is T2, APC C-terminal peptide (Homo sapiens).
T2 chain: GSYLVTSV
The assay is described as follows: NMR titration.

Three molecules from PMC3001272 (Biochemistry, 2010) can be followed below.

Where a SMILES comes first, the peptide text is derived from it.

With `CC(C)C[C@H](NC(=O)[C@H](Cc1ccc(O)cc1)NC(=O)[C@H](CO)NC(=O)CN)C(=O)N[C@H](C(=O)N[C@H](C(=O)N[C@@H](CO)C(=O)N[C@H](C(=O)O)C(C)C)[C@@H](C)O)C(C)C` [APC] (H-GSYLVTSV-OH), the affinity in assay [1], expressed as Kd, was 10 µM. `CC(=O)N[C@@H](CCC(=O)O)C(=O)N[C@@H](CC(N)=O)C(=O)N[C@@H](CCC(=O)O)C(=O)N[C@@H](CCC(N)=O)C(=O)N[C@H](C(=O)N[C@@H](CO)C(=O)N[C@@H](C)C(=O)N[C@H](C(=O)O)C(C)C)C(C)C` [RA-GEF2] (Ac-ENEQVSAV-OH) had a dissociation constant (Kd) in assay [2] of 10 µM.

B1: PTP1E (PTPL1) PDZ2 1361-1456 (protein)
chain: T1 sequence (Q12923 1361-1456)
Consider B1, for which, in assay [3], the Kd turned out to be 10 µM.

As a reminder, the Kd is a measure of binding affinity in units of concentration.
